Reference: ChEMBL document CHEMBL2093137, “WHO-TDR NTD Screening”
Values after ≈ are worked out from the molar mass of the structure shown.

Key:
[1] = WHO-TDR: Cytotoxicity; assay type: toxicity, cell-based; conditions: human, MRC5 cells
[2] = test system: Plasmodium falciparum K1; assay: WHO-TDR: Malaria; assay type: functional, organism-based, Homo sapiens; conditions: Erythrocyte
Method in brief: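 A diverse library of 10,000 compounds from Life Chemicals, filtered for drug-likeness and reactive groups, was screened against the intra-erythrocytic Plasmodium falciparum K1 strain in human red blood cells. Previously published standard procedures were followed, with a reference drug as positive control. Antiplasmodial potency is given as IC50.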

[3] = test system: Trypanosoma cruzi; assay: WHO-TDR: Chagas disease; assay type: functional, organism-based, Homo sapiens; conditions: MRC5
Method in brief: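 Whole-organism screen of a 10,000-compound diverse library from Life Chemicals, filtered for drug-likeness and reactive groups, against intracellular amastigotes of Trypanosoma cruzi Tulahuen CL2 beta-galactosidase strain grown in MRC-5SV2 human lung fibroblast host cells. The assay followed previously published standard procedures, with a reference drug as positive control. Antiparasitic potency is reported as IC50.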

[4] = test system: Trypanosoma brucei brucei; assay: WHO-TDR: Human African Trypanosomiasis (HAT); assay type: functional, organism-based; conditions: Squib-427
Method in brief: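 A diverse library of 10,000 compounds from Life Chemicals, filtered for drug-likeness and reactive groups, was screened against bloodstream forms of Trypanosoma brucei Squib 427 strain in a whole-organism assay. Previously published standard procedures were followed, with reference drugs serving as positive controls. Antiparasitic potency is given as IC50.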

[5] = test system: Leishmania infantum; assay: WHO-TDR: Leishmaniasis; assay type: functional, organism-based, Mus musculus; conditions: Macrophage
Method in brief: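 A diverse library of 10,000 compounds from Life Chemicals, filtered for drug-likeness and reactive groups, was screened against whole organisms. The targets were intracellular amastigotes of Leishmania infantum MHOM/MA(BE)/67 growing in murine peritoneal macrophages. Previously published standard procedures were followed, with a reference drug as positive control. Antiparasitic potency is given as IC50.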

[6] = test system: Schistosoma mansoni; assay: WHO-TDR: Schistosomiasis; assay type: functional; set-up: concentration or dose not given beside the values
Method in brief: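 Activity appears as percent inhibition and as IC50. The underlying screen tested a diverse library of 10,000 compounds, supplied by Life Chemicals, on whole larval and/or adult worms of the Puerto Rican strain of Schistosoma mansoni.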

[7] = test system: Brugia malayi; assay: (§1) WHO-TDR: Lymphatic Filariasis; assay type: functional; set-up: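 tested at 10 µM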
Method in brief: (§2)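 Following previously published standard procedures, compounds were tested on whole Brugia malayi microfilariae, with reference drugs as positive controls. They came from a diverse Life Chemicals collection of 10,000 compounds filtered for drug-likeness and reactive groups. Results appear as percent inhibition and as IC50.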

[8] = test system: Brugia malayi; assay: as §1; assay type: functional, organism-based; method in brief: as §2
[9] = test system: Brugia malayi; assay: as §1; assay type: functional; set-up: concentration or dose not given beside the values; method in brief: as §2; remark: listed apart in the source
[10] = test system: Onchocerca lienalis; assay: WHO-TDR: Onchocerciasis; assay type: functional; set-up: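 at 12.5 µM on microfilariae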
Method in brief: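 Following previously published standard procedures, with reference drugs as positive controls, a diverse Life Chemicals library was tested on whole Onchocerca ochengi or Onchocerca lienalis microfilariae. The library held 10,000 compounds filtered for drug-likeness and reactive groups. Activity is recorded both as percent inhibition and as IC50.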

Row | IC50 [2] [µg/mL] | IC50 [4] [µg/mL] | IC50 [5] [µg/mL] | IC50 [8] [µM] | Structure (SMILES) | IC50 [1] [µg/mL] | IC50 [3] [µg/mL] | % Inhibition [6] [%] | % Inhibition [7] [%] | % Inhibition [9] [%] | % Inhibition [10] [%]
1 | 1.25 (≈ 3.78 µM) | 0.346 (≈ 1.05 µM) | 3.17 (≈ 9.6 µM) | 5.09 | COc1cccc2sc(Nc3nnc(-c4cccs4)o3)nc12 | 1.83 (≈ 5.54 µM) | 0.313 (≈ 0.947 µM) | 0 | 100 | 50 | –
2 | > 8.35 | > 8.35 | > 8.35 | – | c1ccc2c(CCNc3[nH]cnc4ncnc3-4)c[nH]c2c1 | 1.91 (≈ 6.87 µM) | 0.588 (≈ 2.11 µM) | 0 | 0 | 0 | 13.4
3 | 2.69 (≈ 7.46 µM) | 2.31 (≈ 6.39 µM) | 3.51 (≈ 9.71 µM) | 4.99 | CC1CCc2c(sc(Nc3nc4c(F)cccc4s3)c2C(N)=O)C1 (stereo unspecified) | > 10.8 | 4.66 (≈ 12.9 µM) | 0 | 100 | 25 | –
4 | 7.38 (≈ 15.9 µM) | 4.45 (≈ 9.6 µM) | 0.947 (≈ 2.04 µM) | – | CN1CCc2c(OCC(=O)N3N=C(c4cccs4)CC3c3ccc(F)cc3)cccc2C1=O (stereo unspecified) | > 13.9 | 2.3 (≈ 4.96 µM) | 0 | 90 | 0 | 0
5 | 3.35 (≈ 7.55 µM) | 0.455 (≈ 1.03 µM) | 4.66 (≈ 10.5 µM) | – | COc1ccc2nc(N(CCCN(C)C)C(=O)CCCSc3ccccc3)sc2c1 | 4.06 (≈ 9.16 µM) | 2.53 (≈ 5.71 µM) | 0 | 0 | 0 | 12.34
6 | 2.17 (≈ 5.17 µM) | 1.22 (≈ 2.91 µM) | 4.43 (≈ 10.6 µM) | – | CCN1CCc2c(sc(NC(=O)c3ccccc3)c2-c2nc3ccccc3s2)C1 | 3.75 (≈ 8.94 µM) | 0.514 (≈ 1.23 µM) | 25 | 0 | 0 | 0
7 | 2.77 (≈ 7.04 µM) | 3.46 (≈ 8.8 µM) | 4.24 (≈ 10.8 µM) | – | CC(C)(C)c1ccc(-c2csc(NC(=O)c3ccc4ncsc4c3)n2)cc1 | 7.77 (≈ 19.7 µM) | 0.891 (≈ 2.26 µM) | 0 | 50 | 0 | 33.3
8 | 3.38 (≈ 7.29 µM) | 0.48 (≈ 1.04 µM) | 4.86 (≈ 10.5 µM) | – | CN1CCc2c(sc(NC(=O)C3COc4ccccc4O3)c2-c2nc3ccccc3s2)C1 (stereo unspecified) | 5.39 (≈ 11.6 µM) | 2.48 (≈ 5.35 µM) | 0 | 33.33 | 66.67 | 0
9 | > 9.05 | > 9.05 | > 9.05 | 3.54 | COc1cccc2c1CCN(Cc1ccc(Cl)cc1)C2=O | > 9.05 | 2.48 (≈ 8.23 µM) | 0 | 100 | – | 40
10 | > 10.4 | > 11.1 | > 10.4 | 3.27 | O=C(Nc1nc2c(F)cc(F)cc2s1)c1nc2ccccc2s1 | > 10.4 | > 10.4 | 0 | 100 | 50 | –
11 | > 14.3 | > 15.3 | 4.64 (≈ 9.71 µM) | 1.07 | Cc1c(Cl)ccc2sc(NC(=O)c3ccc(S(=O)(=O)N4CC(C)CC(C)C4)cc3)nc12 (stereo unspecified) | > 14.3 | > 14.3 | 0 | 100 | 80 | –
12 | > 9.93 | > 10.6 | > 9.93 | 3.97 | O=C(Nc1nc2c(Cl)ccc(Cl)c2s1)C1=COCCO1 | > 9.93 | > 9.93 | 0 | 100 | 25 | –
13 | > 10.2 | > 10.9 | > 10.2 | 2.5 | Cc1cc(C)c2sc(NC(=O)c3nc4ccccc4s3)nc2c1 | > 10.2 | > 10.2 | 0 | 100 | 25 | –
14 | > 10.5 | > 11.2 | 3.31 (≈ 9.49 µM) | 2.18 | COc1cccc(C(=O)Nc2nnc(-c3ccc4c(c3)CCCC4)o2)c1 | > 10.5 | > 10.5 | 25 | 100 | 50 | –
15 | > 11.8 | 3.79 (≈ 9.63 µM) | 6.13 (≈ 15.5 µM) | 4.49 | O=C(Nc1nnc(-c2ccc3c(c2)CCCC3)o1)c1cc(Cl)sc1Cl | > 11.8 | 3.88 (≈ 9.83 µM) | 0 | 100 | 50 | –
16 | > 11 | 3.56 (≈ 9.71 µM) | > 11 | 3.54 | CCCCc1ccc(NC(=O)CSc2cn(CC)c3ccccc23)cc1 | > 11 | 2.93 (≈ 7.99 µM) | 0 | 100 | 0 | –
17 | > 9.52 | 3.81 (≈ 12 µM) | > 9.52 | 3.44 | COc1cccc2sc(Nc3nc4c(s3)CCCC4)nc12 | > 9.52 | > 9.52 | 0 | 100 | 50 | –
18 | 4.55 (≈ 12.7 µM) | 0.947 (≈ 2.63 µM) | 4.55 (≈ 12.7 µM) | 4.51 | COc1cccc2sc(Nc3sc4c(c3C(N)=O)CCCC4)nc12 | 3.58 (≈ 9.95 µM) | 3 (≈ 8.35 µM) | 12.5 | 100 | 50 | –
19 | > 12 | > 12 | > 12 | 4.49 | CCOc1cccc2sc(Nc3nc4ccc5sc(C)nc5c4s3)nc12 | > 12 | > 12 | 0 | 100 | 50 | –
20 | > 9.16 | > 9.16 | > 9.16 | 4.36 | Fc1cccc2sc(Nc3nc4c(s3)CCCC4)nc12 | > 9.16 | > 9.16 | 0 | 100 | 50 | –
21 | > 11.2 | > 11.2 | > 11.2 | 5.21 | Cc1nc2ccc3nc(Nc4nc5c(F)cccc5s4)sc3c2s1 | > 11.2 | > 11.2 | 0 | 100 | 50 | –
22 | > 10.1 | > 10.1 | 6.9 (≈ 20.4 µM) | 4.99 | CCOC(=O)c1sc(Nc2nc3c(F)cccc3s2)nc1C | > 10.1 | > 10.1 | 0 | 100 | 50 | –
23 | 6.16 (≈ 16.2 µM) | > 11.4 | > 11.4 | 4.49 | CS(=O)(=O)c1ccc2nc(Nc3nc4c(F)cccc4s3)sc2c1 | > 11.4 | > 11.4 | 0 | 100 | 25 | –
24 | 2.19 (≈ 5.72 µM) | 4.49 (≈ 11.7 µM) | 4.12 (≈ 10.8 µM) | 5.09 | CC(=O)Nc1ccc2nc(Nc3nc4ccc(C(C)C)cc4s3)sc2c1 | > 11.5 | 2.37 (≈ 6.2 µM) | 0 | 100 | 25 | –
